Activity calls are given as the source filed them. The calls are words filed in the database; no cut-off is given here.
How the values were obtained:
[1] = Cytotoxicity against human HL-7702 cells after 48 hrs by MTT assay; format: cell-based, L02; details: for IC50: Homo sapiens, L02, 48 h; for Activity: human, l02, 48 h
HeLa [2] = assay: Cytotoxicity against human HeLa cells after 48 hrs by MTT assay; format: functional, cell-based
Procedure, shortened: (§1)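 Cells seeded at 3500–13,000 per well. A549, HeLa and HepG2 were grown in DMEM and BGC-823 in RPMI 1640, each with 10% CS plus penicillin/streptomycin, at 37 °C and 5% CO₂. Drug exposure lasted 2 days, followed by MTT readout at A₄₉₂, with untreated controls at 0.6–0.8. IC50 was the concentration cutting absorbance by 50%, interpolated by sigmoidal nonlinear regression. Run in triplicate.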

A549 [3] = assay: Cytotoxicity against human A549 cells after 48 hrs by MTT assay; format: functional, cell-based; details: for IC50: A549, 48 h; procedure, shortened: as §1
[4] = (§2) Cytotoxicity against human BGC823 cells after 48 hrs by MTT assay; format: functional, cell-based; details: BGC-823, 48 h; procedure, shortened: as §1
[5] = Octanol-water partition coefficient, log P of the compound; format: physicochemical
Procedure, shortened: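 Partitioning between 1-octanol and water. The compound concentration was measured in each phase, and logP was calculated as the log of the 1-octanol concentration over the water concentration. The water concentration was corrected by an index-error factor, Y = 2.555.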

HepG2 [6] = assay: Cytotoxicity against human HepG2 cells after 48 hrs by MTT assay; format: functional, cell-based; details: for IC50: HepG2, 48 h; procedure, shortened: as §1
[7] = Cytotoxicity against human HL-7702 cells after 48 hrs by MTT assay relative to etoposide; format: functional, L02
BGC-823 [8] = assay: as §2; format: functional, cell-based; procedure, shortened: as §1
A549 [9] = assay: Selectivity ratio of etoposide IC50 to compound IC50 for human A549 cells; format: functional
A549 [10] = assay: Cytotoxicity against human A549 cells; format: functional, cell-based; procedure, shortened: as §1
[11] = Cytotoxicity against human BGC823 cells; format: functional, cell-based; details: BGC-823; procedure, shortened: as §1
HepG2 [12] = assay: Cytotoxicity against human HepG2 cells; format: functional, cell-based; procedure, shortened: as §1
HepG2 [13] = assay: Selectivity ratio of etoposide IC50 to compound IC50 for human HepG2 cells; format: functional
BGC-823 [14] = assay: Selectivity ratio of etoposide IC50 to compound IC50 for human BGC823 cells; format: functional
[15] = target: DNA topoisomerase 2-alpha (Homo sapiens) (UniProt P11388); assay: Inhibition of human DNA topoisomerase-2 using kDNA as substrate assessed as inhibition of DNA relaxation at 1 to 10 uM after 60 mins by agarose gel electrophoresis
HeLa [16] = assay: Induction of apoptosis in human HeLa cells assessed as late apoptotic cells at 10 uM after 48 hrs by Annexin V/propidium iodide staining-based flow cytometry (reference value: 2.3 %); format: functional
HeLa [17] = assay: Cell cycle arrest in human HeLa cells assessed as accumulation at G0/G1 phase at 0.5 uM after 24 hrs by propidium iodide staining-based flow cytometry (reference value: 37.26 %); format: functional
HeLa [18] = assay: Selectivity ratio of etoposide IC50 to compound IC50 for human HeLa cells after 48 hrs by MTT assay; format: functional
HeLa [19] = assay: Induction of apoptosis in human HeLa cells assessed as late apoptotic cells at 1 uM after 48 hrs by Annexin V/propidium iodide staining-based flow cytometry (reference value: 2.3 %); format: functional
HeLa [20] = assay: Induction of apoptosis in human HeLa cells assessed as early apoptotic cells at 10 uM after 48 hrs by Annexin V/propidium iodide staining-based flow cytometry (reference value: 2.7 %); format: functional
HeLa [21] = assay: Induction of apoptosis in human HeLa cells assessed as late apoptotic cells at 5 uM after 48 hrs by Annexin V/propidium iodide staining-based flow cytometry (reference value: 2.3 %); format: functional
HeLa [22] = assay: Cell cycle arrest in human HeLa cells assessed as accumulation at G2/M phase at 5 uM after 24 hrs by propidium iodide staining-based flow cytometry (reference value: 5.29 %); format: functional
HeLa [23] = assay: Cell cycle arrest in human HeLa cells after 24 hrs by propidium iodide staining-based flow cytometry; format: functional
A549 [24] = assay: Selectivity ratio of etoposide IC50 to compound IC50 for human A549 cells after 48 hrs by MTT assay; format: functional
HeLa [25] = assay: Cell cycle arrest in human HeLa cells assessed as accumulation at G0/G1 phase at 1 uM after 24 hrs by propidium iodide staining-based flow cytometry (reference value: 37.26 %); format: functional
HeLa [26] = assay: Cell cycle arrest in human HeLa cells assessed as accumulation at G2/M phase at 1 uM after 24 hrs by propidium iodide staining-based flow cytometry (reference value: 5.29 %); format: functional
BGC-823 [27] = assay: Selectivity ratio of etoposide IC50 to compound IC50 for human BGC823 cells after 48 hrs by MTT assay; format: functional
HeLa [28] = assay: Cell cycle arrest in human HeLa cells assessed as accumulation at G2/M phase at 0.5 uM after 24 hrs by propidium iodide staining-based flow cytometry (reference value: 5.29 %); format: functional
HepG2 [29] = assay: Selectivity ratio of etoposide IC50 to compound IC50 for human HepG2 cells after 48 hrs by MTT assay; format: functional
HeLa [30] = assay: Induction of apoptosis in human HeLa cells assessed as early apoptotic cells at 5 uM after 48 hrs by Annexin V/propidium iodide staining-based flow cytometry (reference value: 2.7 %); format: functional
HeLa [31] = assay: Induction of apoptosis in human HeLa cells assessed as early apoptotic cells at 1 uM after 48 hrs by Annexin V/propidium iodide staining-based flow cytometry (reference value: 2.7 %); format: functional
HeLa [32] = assay: Cell cycle arrest in human HeLa cells assessed as accumulation at G0/G1 phase at 5 uM after 24 hrs by propidium iodide staining-based flow cytometry (reference value: 37.26 %); format: functional
HeLa [33] = assay: Induction of apoptosis in human HeLa cells after 48 hrs by Annexin V/propidium iodide staining-based flow cytometry; format: functional, cell-based

DNA topoisomerase 2-alpha (Homo sapiens), sequence (P11388 whole entry): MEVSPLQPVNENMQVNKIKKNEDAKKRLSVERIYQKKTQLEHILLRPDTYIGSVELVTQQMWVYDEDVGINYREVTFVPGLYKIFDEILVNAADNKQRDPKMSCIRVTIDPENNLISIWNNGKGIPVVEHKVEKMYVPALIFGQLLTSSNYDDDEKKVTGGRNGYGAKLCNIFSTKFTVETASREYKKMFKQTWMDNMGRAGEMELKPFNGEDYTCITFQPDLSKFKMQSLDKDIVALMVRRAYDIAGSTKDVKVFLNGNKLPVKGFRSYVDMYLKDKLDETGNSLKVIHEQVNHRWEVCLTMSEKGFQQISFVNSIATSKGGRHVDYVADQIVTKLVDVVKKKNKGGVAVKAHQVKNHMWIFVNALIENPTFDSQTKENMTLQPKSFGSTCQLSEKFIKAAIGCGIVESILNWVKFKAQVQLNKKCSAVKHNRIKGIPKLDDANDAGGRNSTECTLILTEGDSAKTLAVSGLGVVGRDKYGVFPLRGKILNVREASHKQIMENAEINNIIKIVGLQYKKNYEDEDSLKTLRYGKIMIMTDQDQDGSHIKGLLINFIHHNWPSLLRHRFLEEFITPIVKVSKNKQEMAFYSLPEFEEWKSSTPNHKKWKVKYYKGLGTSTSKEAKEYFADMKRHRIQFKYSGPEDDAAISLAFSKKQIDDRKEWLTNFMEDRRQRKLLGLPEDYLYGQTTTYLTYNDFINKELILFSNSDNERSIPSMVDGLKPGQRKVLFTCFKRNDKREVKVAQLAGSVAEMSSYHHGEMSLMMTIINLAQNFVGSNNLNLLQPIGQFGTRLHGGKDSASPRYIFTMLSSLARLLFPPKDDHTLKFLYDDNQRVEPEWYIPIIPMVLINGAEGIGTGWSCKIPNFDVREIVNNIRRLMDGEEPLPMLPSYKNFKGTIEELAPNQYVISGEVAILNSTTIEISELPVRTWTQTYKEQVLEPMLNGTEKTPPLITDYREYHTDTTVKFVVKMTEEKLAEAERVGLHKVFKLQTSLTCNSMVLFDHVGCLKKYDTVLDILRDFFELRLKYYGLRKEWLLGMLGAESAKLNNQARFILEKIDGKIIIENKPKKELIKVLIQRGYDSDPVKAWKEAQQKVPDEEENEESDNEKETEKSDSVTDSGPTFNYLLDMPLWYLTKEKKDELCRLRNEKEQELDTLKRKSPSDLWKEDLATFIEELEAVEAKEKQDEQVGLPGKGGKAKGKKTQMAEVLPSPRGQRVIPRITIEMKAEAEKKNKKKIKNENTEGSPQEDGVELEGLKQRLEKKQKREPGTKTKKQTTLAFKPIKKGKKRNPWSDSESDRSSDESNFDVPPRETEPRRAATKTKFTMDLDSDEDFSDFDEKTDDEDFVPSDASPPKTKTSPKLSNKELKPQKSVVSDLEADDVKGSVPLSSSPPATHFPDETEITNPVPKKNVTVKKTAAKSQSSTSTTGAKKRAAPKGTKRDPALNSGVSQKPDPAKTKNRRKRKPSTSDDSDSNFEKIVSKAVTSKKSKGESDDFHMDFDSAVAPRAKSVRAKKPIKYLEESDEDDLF

| Compound | IC50 [1] [µM] | Activity [1] | IC50 (HeLa [2]) [µM] | IC50 (A549 [3]) [µM] | IC50 [4] [µM] | logP [5] | IC50 (HepG2 [6]) [µM] | Activity [7] [%] | other results |
| --- | --- | --- | --- | --- | --- | --- | --- | --- | --- |
| COc1cc([C@@H]2c3cc4c(cc3[C@@H](OC(=O)c3ccc5ccccc5n3)[C@H]3COC(=O)[C@H]23)OCO4)cc(OC)c1O | 20.1 | Dose-dependent effect | 20.5 | 19.2 | 28.8 | 0.8 | 9.18 |  |  |
| COc1cc([C@@H]2c3cc4c(cc3[C@@H](OC(=O)Cn3cnc5c3c(=O)n(C)c(=O)n5C)[C@H]3COC(=O)[C@H]23)OCO4)cc(OC)c1O | 38 | Dose-dependent effect | 0.65 | 6.91 | 2 | 0.43 | 7.91 | 54 |  |
| COc1cc([C@@H]2c3cc4c(cc3[C@@H](NC(=O)c3cc(O)c(O)c(O)c3)[C@H]3COC(=O)[C@H]23)OCO4)cc(OC)c1O | 14.8 | Dose-dependent effect | 22.3 | 33.5 | 24.2 | 0.29 | 27.4 |  |  |
| COc1cc([C@@H]2c3cc4c(cc3[C@@H](OC(=O)c3cnc(C)cn3)[C@H]3COC(=O)[C@H]23)OCO4)cc(OC)c1O | 18.6 | Dose-dependent effect | 9.56 | 10.5 | 1.5 | 0.38 | 14.2 |  |  |
| COc1cc([C@@H]2c3cc4c(cc3[C@@H](NC(=O)c3cnc(C)cn3)[C@H]3COC(=O)[C@H]23)OCO4)cc(OC)c1O | 20.7 | Dose-dependent effect | 16.1 | 18.7 | 3.49 | 0.59 | 6.78 |  |  |
| COc1cc([C@@H]2c3cc4c(cc3[C@@H](O)[C@H]3COC(=O)[C@H]23)OCO4)cc(OC)c1O [4'-DEMETHYLEPIPODOPHYLLOTOXIN] | 13 | Dose-dependent effect | 16 | 52.1 | 21.3 | 0.73 | 18.7 |  | Activity (HeLa [2]): Dose-dependent effect; Activity (A549 [3]): Dose-dependent effect; Activity (BGC-823 [8]): Dose-dependent effect; Activity (HepG2 [6]): Dose-dependent effect |
| COc1cc([C@@H]2c3cc4c(cc3[C@@H](Sc3nc[nH]n3)[C@H]3COC(=O)[C@H]23)OCO4)cc(OC)c1O |  |  |  |  |  |  |  |  | Ratio IC50 (A549 [9]): 221; IC50 (A549 [10]): 0.76 µM; IC50 [11]: 0.28 µM; IC50 (HepG2 [12]): 0.42 µM; Ratio IC50 (HepG2 [13]): 2.73; Ratio IC50 (BGC-823 [14]): 91 |
| COc1cc([C@@H]2c3cc4c(cc3[C@@H](OC(=O)c3cn(C5CC5)c5cc(Cl)c(F)cc5c3=O)[C@H]3COC(=O)[C@H]23)OCO4)cc(OC)c1O | 41.8 | Dose-dependent effect | 0.6 | 10.1 | 17.4 | 0.69 | 16 | 70 |  |
| COc1cc([C@@H]2c3cc4c(cc3[C@@H](O[C@@H]3O[C@@H]5CO[C@@H](C)O[C@H]5[C@H](O)[C@H]3O)[C@H]3COC(=O)[C@H]23)OCO4)cc(OC)c1O [ETOPOSIDE] | 24.6 | Dose-dependent effect | 59.4 | 67.2 | 30.7 | 0.52 | 15.3 |  | Activity (HeLa [2]): Dose-dependent effect; IC50 (A549 [10]): 168 µM; Activity (A549 [3]): Dose-dependent effect; Activity (BGC-823 [8]): Dose-dependent effect; IC50 [11]: 25.7 µM; IC50 (HepG2 [12]): 1.15 µM; inhibition [15]: Active; Activity (HepG2 [6]): Dose-dependent effect |
| COc1cc([C@@H]2c3cc4c(cc3[C@@H](OC(=O)c3cnccn3)[C@H]3COC(=O)[C@H]23)OCO4)cc(OC)c1O | 52.4 | Dose-dependent effect | 0.6 | 3.83 | 4.15 | 0.33 | 1.21 | 114 | Activity (HeLa [16]): 45.5%; Activity (HeLa [17]): 39.65%; Ratio IC50 (HeLa [18]): 66; Activity (HeLa [19]): 7.2%; Activity (HeLa [20]): 10.8%; Activity (HeLa [21]): 30.1%; Activity (HeLa [22]): 66.85%; Activity (HeLa [23]): Dose-dependent effect; Ratio IC50 (A549 [24]): 16; Activity (HeLa [25]): 5.49%; Activity (HeLa [26]): 60.96%; inhibition [15]: Active; Ratio IC50 (BGC-823 [27]): 6; Activity (HeLa [28]): 19.88%; Ratio IC50 (HepG2 [29]): 12; Activity (HeLa [30]): 10.3%; Activity (HeLa [31]): 4.2%; Activity (HeLa [32]): 4.01%; Activity (HeLa [33]): Dose-dependent effect |
| COc1cc([C@@H]2c3cc4c(cc3[C@@H](NC(=O)Cn3cnc5c3c(=O)n(C)c(=O)n5C)[C@H]3COC(=O)[C@H]23)OCO4)cc(OC)c1O | 50.8 | Dose-dependent effect | 3.18 | 7.32 | 5.88 | 0.56 | 2.35 | 106 |  |
| COc1cc([C@@H]2c3cc4c(cc3[C@@H](NC(=O)c3cnccn3)[C@H]3COC(=O)[C@H]23)OCO4)cc(OC)c1O | 53.6 | Dose-dependent effect | 10.8 | 16.5 | 14.4 | 0.43 | 6.64 | 117 |  |

Source: ChEMBL document CHEMBL3259751, “A rational design strategy of the novel topoisomerase II inhibitors for the synthesis of the 4-O-(2-pyrazinecarboxylic)-4'-demethylepipodophyllotoxin with antitumor activity by diminishing the relaxation reaction of topoisomerase II-DNA decatenation” (Bioorg Med Chem, 2014)
